Compound activity deposited in PubChem by several laboratories.
Gli-Sufu antag – blocks Gli-Sufu signaling in a luciferase reporter | hit rate 0.74% among 340,000 | inhibition, % at 5 µM | Sufu-KO-LIGHT fibroblasts, Gli luciferase reporter luminescence;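 active = inhibition above about 55%, limit read from the data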;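 also: 0% = DMSO-treated cells and 100% = wells with medium but no cells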
CHOP UPR activ – apoptotic UPR (CHOP) activation; activation, % at 10 µM; hit rate 0.34% among 330,000; CHO-CHOP luciferase reporter, luminescence; percent of tunicamycin response over DMSO baseline;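 active = at 10 µM dose, activation of 40% or more, normalized to positive control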;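 also: 100% = tunicamycin at 10 µg/mL and 0% = DMSO alone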
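Material: CHO-CHOP cells, stable luciferase reporter of PERK-eIF2a-CHOP signalling; quantity: 500 reporter cells seeded per well; buffer or medium: F12 medium containing 10% fetal bovine serum; compound: one dose, 10 µM in 0.5% DMSO; incubation: 6 h compound treatment, 37 °C; measured by: Steady-Glo luciferase luminescence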
Jurkat NFkB inh – lowers PMA/ionomycin-induced NF-kB signal in Jurkat cells. PMA/ionomycin-induced NF-kB luciferase reporter, luminescence. inhibition, % at 4 µM. hit rate 0.53% among 330,000. AID 435003; in the data active = inhibition above about 50%
XBP1 UPR activ – adaptive UPR (XBP1) activation. AID 463104. CHO-XBP1 luciferase reporter, IRE1-XBP1 UPR activation, luminescence; percent of tunicamycin response, DMSO as zero. activation, % at 20 µM. hit rate 0.33% among 330,000;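 active = versus positive control, 20 µM dose yields 30% or more activation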;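 also: 100% = tunicamycin at 10 µg/mL and 0% = DMSO only wells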
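Assay system: CHO-XBP1 luciferase reporter cells; Schedule: 6 h treatment, 37 °C; Detection: glow luminescence from Steady-Glo reagent; Benchmarks: high control tunicamycin 10 µg/mL final, low control DMSO vehicle only.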
697 NFkB inh – lowers PMA/ionomycin-induced NF-kB signal in 697 B cells | 697 B-cell NF-kB luciferase reporter, 16 h | hit rate 0.33% among 330,000 | inhibition, % at 4 µM; in the data active = inhibition above about 35%
CHOP inhibitor – blocks CHOP induction under ER stress. CHO-K1 CHOP-promoter luciferase, tunicamycin-induced, 15-18 h. inhibition, % at 10 µM. hit rate 3.8% among 220,000. AID 2732;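 active = compounds that reduced the stress-induced luciferase reporter signal by more than about 70% of percent inhibition, limit read from the data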;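 also: 0% = tunicamycin plus vehicle and 100% = wells without tunicamycin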
CHOP confirm – confirmation of CHOP induction inhibitors; CHO-CHOP promoter luciferase reporter, tunicamycin-induced, luminescence; hit rate 45% among 2,100; shares compounds with CHOP inhibitor; AID 504437; inhibition, % at 10 µM;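 active = mean of three repeat readings of reporter signal inhibition above a set limit, cut at about 70% in these data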;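 also: 0% = tunicamycin plus vehicle and 100% = wells lacking tunicamycin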
* hit, by the source's call; . = not tested or not shown. In the library only some 3.9% were active in any assay of this set; here they are far more common.

SMILES	Gli-Sufu antag	CHOP UPR activ	Jurkat NFkB inh	XBP1 UPR activ	697 NFkB inh	CHOP inhibitor	CHOP confirm
O=C(c1ccc(Cl)cc1)N1CCC(O)(CSc2ccc(Cl)cc2Cl)CC1	2	0	5	-2	0	109*	87*
O=C(CC(=O)c1ccccc1O)c1cccc(F)c1	-8	31	-13	3	-79	.	56
CN(C(=O)COC(=O)c1ccc(Cl)c(S(=O)(=O)N2CCCCC2)c1)C1(C#N)CCCCC1	.	-1	8	-3	21	.	.
CC(C)(C)c1ccc(C(=O)CC(=O)c2cc(Cl)ccc2O)cc1	-61	15	10	11	-65	47	.
Cc1cc(Cl)ccc1OCC(=O)N[C@@H](Cc1ccccc1)c1nc2ccccc2[nH]1	9	-1	-21	8	1	108*	115*
CC1=NOC(=O)/C1=C\c1ccc2c(c1)OCO2	1	0	7	1	5	101*	-31
Cc1cc(C)nc(SCC(=O)N/N=C\C(Br)=C\c2ccccc2)n1	16	0	1	-2	-10	51	.
Cc1ccc(OCC(=O)N2CCN(c3nnc(-c4ccc(C)cc4)c4ccccc34)CC2)cc1	16	3	24	-2	7	97*	75*
CCOC(=O)C1=C(Cc2ccc(C)cc2)C(=O)c2ccccc2C1=O	.	97*	0	22	-34	104*	57
CCCCn1c(=O)[nH]c(=O)c2c1nc(-c1ccc(OCCC)c(OCC)c1)n2C	2	3	-31	8	-64	101*	91*
CC1CCCCN1C(=S)NC(=O)c1cc(Br)ccc1Cl (configuration not stated)	-7	0	3	0	-13	.	.
Cc1ccc(C(=O)CC(=O)c2cc(Cl)ccc2O)cc1	-43	24	-104	4	-124	102*	72*
C[C@H]1CN=C(N(C)C)N1CCc1ccc(F)cc1	6	-1	5	-5	12	.	.
O=S(=O)(Nc1ccccc1)c1ccc(Oc2ncc(C(F)(F)F)cc2Cl)cc1	8	0	1	2	-31	109*	115*
O=[N+]([O-])c1ccc(N/N=C/c2c[nH]c3ccccc23)c(S(=O)(=O)Nc2ccc(Cl)cc2)c1	1	-1	-23	-1	-19	106*	61
COc1ccccc1CN1CC(C(=O)NCc2c(F)ccc(C)c2F)CCC1=O (configuration not stated)	3	2	-45	0	-80	.	.
COc1cccc(/C=C/c2ccc3cccc(O)c3n2)c1OC	30	26	-46	5	-153	.	.
COc1cc(/C=C2\COC/C(=C\c3cc(OC)c(OC)c(OC)c3)C2=O)cc(OC)c1OC	55*	.	.	.	.	106*	111*
O=C(CSc1nc2ccc(Nc3nc(N4CCOCC4)nc(N4CCOCC4)n3)cc2s1)Nc1ccccc1Cl	3	2	16	3	-3	.	.
O=S1(=O)NC(C2CC2c2ccccc2)CCO1 (configuration not stated)	-4	3	16	0	16	.	.
Cc1ccc(/C=C/C(=O)N2CCCC(C)C2)cc1 (configuration not stated)	-87	1	-119	-3	-123	32	.
Cc1ccc(-c2csc3nc(CSc4nnc(-c5ccc(Cl)cc5)n4C)[nH]c(=O)c23)cc1	-1	-1	10	0	-18	52	.
Cc1ccc(O)c(NC(=O)c2noc3c2CCc2ccccc2-3)c1	-36	8	-14	2	-82	107*	-96
COC(=O)c1c(NC(=O)Nc2ccc(Cl)cc2)sc(C)c1C	4	0	-2	3	-7	100*	99*
O=C(c1ccc(COc2ccc(Br)cc2)o1)N1N=C(C(F)F)CC1(O)C(F)F (configuration not stated)	-8	-1	10	-1	5	108*	21
COc1ccc(OC)c(NC(=O)COc2ccc(S(=O)(=O)N3CCCC3)cc2)c1	9	0	15	-3	11	.	.
C=CCOc1ccc(/C=C2\SC(=Nc3cccnc3)NC2=O)cc1	-2	0	-5	2	-22	101*	-3
COc1ccc2nc(NC(=O)c3ccccc3[N+](=O)[O-])sc2c1	-19	3	-20	2	-52	.	.
Cc1cccn2c(=O)c3cc(C(=O)NC4CCS(=O)(=O)C4)sc3nc12 (configuration not stated)	-1	2	13	-2	14	-15	.
O=c1c2ccccc2nc(/C=C/c2c[nH]c3ccccc23)n1-c1ccc([N+](=O)[O-])cc1	15	6	-19	2	-25	15	.
